Our source for the Activity and IC50 values is ChEMBL document CHEMBL1154183, “Structure-based optimization of potent and selective inhibitors of the tyrosine kinase erythropoietin producing human hepatocellular carcinoma receptor B4 (EphB4)” (J Med Chem, 2009).

Molecules are shown by their SMILES. pIC50: −log10 of the molar value.

Experiment [1] addresses Dual specificity tyrosine-phosphorylation-regulated kinase 1A (Homo sapiens) (UniProt Q13627). In words: Inhibition of DYRK1A assessed as remaining enzyme activity at 3 uM relative to DMSO.
The target in experiment [2] is Mitogen-activated protein kinase 15 (Homo sapiens) (UniProt Q8TD08). Briefly: Inhibition of ERK8 assessed as remaining enzyme activity at 3 uM relative to DMSO. The gist of the method: (§1)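 Dundee kinase panel, radiometric: [γ-33P]ATP (800 cpm/pmol) at 5, 20 or 50 μM, at or below each kinase's ATP Km; 10 mM magnesium acetate; robotic, room temperature, 30 min. Reactions started with MgATP, stopped with orthophosphoric acid, spotted onto P81 filters. Inhibitor tested at a single concentration; mean % activity of duplicates relative to DMSO control.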

For experiment [3], the target named is MAP kinase-interacting serine/threonine-protein kinase 2 (Homo sapiens) (UniProt Q9HBH9). Briefly: Inhibition of MNK2 assessed as remaining enzyme activity at 3 uM relative to DMSO. An outline of the steps: (§2)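 Radiometric kinase assay run robotically at room temperature for 30 min. Contained 10 mM magnesium acetate and [γ-33P]ATP (800 cpm/pmol) at 5, 20 or 50 μM, chosen per kinase to be at or below its ATP Km. Reactions were started with MgATP, stopped with orthophosphoric acid and spotted onto P81 filters. Result is mean % activity of duplicates at one inhibitor concentration versus DMSO control.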

The target in experiment [4] is Serine/threonine-protein kinase pim-1 (Homo sapiens) (UniProt P11309). Briefly: Inhibition of PIM1 assessed as remaining enzyme activity at 3 uM relative to DMSO. An outline of the steps: as §2
Experiment [5] deals with Glycogen synthase kinase-3 beta (Homo sapiens) (UniProt P49841). Briefly: Inhibition of GSK3-beta assessed as remaining enzyme activity at 3 uM relative to DMSO. An outline of the steps:
as §1

In experiment [6] the target is Serine/threonine-protein kinase BRSK2 (Homo sapiens) (UniProt Q8IWQ3). In words: Inhibition of BRSK2 assessed as remaining enzyme activity at 1 uM relative to DMSO. An outline of the steps:
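Panel assay run robotically at room temperature for 30 min with 10 mM magnesium acetate and [γ-33P]ATP (800 cpm/pmol) at 5, 20 or 50 μM, chosen per kinase to be at or below its ATP Km. Reactions were started with MgATP, stopped with orthophosphoric acid and spotted on P81 filters. Activity is the mean of duplicates at a single inhibitor concentration, as % of DMSO control.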

Experiment [7] concerns the target Serine/threonine-protein kinase NLK (Homo sapiens) (UniProt Q9UBE8). In words: Binding affinity to NLK assessed as percentage of kinase remaining bound to the bead at 1 uM by T7 phage display based binding assay. An outline of the steps: (§3)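 Competition binding assay run by a contract lab. Each kinase was expressed as a fusion to T7 phage, full-length for small kinases and catalytic domain for large ones. Phage were mixed with an immobilized known kinase inhibitor on streptavidin magnetic beads and with test compound at a single 1 μM. Kinase/phage still bound to the beads was quantified by qPCR and expressed as % of DMSO control.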

In experiment [8] the target is Ribosomal protein S6 kinase alpha-3 (Homo sapiens) (UniProt P51812). In words: Inhibition of RSK2 assessed as remaining enzyme activity at 1 uM relative to DMSO.
Experiment [9] deals with Dual specificity tyrosine-phosphorylation-regulated kinase 2 (Homo sapiens) (UniProt Q92630). Briefly: Inhibition of DYRK2 assessed as remaining enzyme activity at 1 uM relative to DMSO. The gist of the method: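 Radiometric kinase assay run robotically at room temperature for 30 min, linear in time and enzyme. Conditions: 10 mM magnesium acetate, [γ-33P]ATP (800 cpm/pmol) at 5, 20 or 50 μM per kinase, at or below its ATP Km. Started with MgATP and stopped with orthophosphoric acid, then spotted on P81 filters. Reported as mean % activity of duplicates versus DMSO controls.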

Experiment [10] addresses Fibroblast growth factor receptor 3 (Homo sapiens) (UniProt P22607). Briefly: Binding affinity to FGFR3 assessed as percentage of kinase remaining bound to the bead at 1 uM by T7 phage display based binding assay. An outline of the steps:
as §3

Experiment [11] concerns the target Tyrosine-protein kinase FRK (Homo sapiens) (UniProt P42685). Briefly: Binding affinity to FRK assessed as percentage of kinase remaining bound to the bead at 1 uM by T7 phage display based binding assay. An outline of the steps: as §3
The next experiment concerns the target Ephrin type-A receptor 8 (Homo sapiens, UniProt P29322). Briefly: Inhibition of EphA8 by [gamma33-P]ATP based assay.
Experiment [12] deals with Serine/threonine-protein kinase Nek6 (Homo sapiens) (UniProt Q9HC98). Briefly: Inhibition of NEK6 assessed as remaining enzyme activity at 1 uM relative to DMSO. An outline of the steps: as §2
Experiment [13] deals with eIF-2-alpha kinase GCN2 (Homo sapiens), Q9P2K8 [S808G]. In words: Binding affinity to GCN2 kinase domain 2 S808G mutant assessed as percentage of kinase remaining bound to the bead at 1 uM by T7 phage display based binding assay. The gist of the method: as §3
For experiment [14], the target named is Mitogen-activated protein kinase 9 (Homo sapiens) (UniProt P45984). Briefly: Inhibition of JNK2 assessed as remaining enzyme activity at 1 uM relative to DMSO. The gist of the method:
as §1

The target of experiment [15] is NUAK family SNF1-like kinase 1 (Homo sapiens) (UniProt O60285). In words: Inhibition of NUAK1 assessed as remaining enzyme activity at 1 uM relative to DMSO. An outline of the steps: as §2
Experiment [16] concerns the target Serine/threonine-protein kinase PLK1 (Homo sapiens) (UniProt P53350). Briefly: Inhibition of PLK1 assessed as remaining enzyme activity at 1 uM relative to DMSO.
The target in experiment [17] is Maternal embryonic leucine zipper kinase (Homo sapiens) (UniProt Q14680). In words: Inhibition of MELK assessed as remaining enzyme activity at 1 uM relative to DMSO. An outline of the steps:
as §2

Experiment [18] addresses Mitogen-activated protein kinase 12 (Homo sapiens) (UniProt P53778). In words: Inhibition of p38-gamma assessed as remaining enzyme activity at 1 uM relative to DMSO.
Experiment [19] has as its target Ephrin type-A receptor 6 (Homo sapiens) (UniProt Q9UF33). Briefly: Binding affinity to EPHA6 assessed as percentage of kinase remaining bound to the bead at 1 uM by T7 phage display based binding assay. An outline of the steps:
as §3

The target in experiment [20] is Interleukin-1 receptor-associated kinase 4 (Homo sapiens) (UniProt Q9NWZ3). Briefly: Inhibition of IRAK4 assessed as remaining enzyme activity at 1 uM relative to DMSO. An outline of the steps:
as §1

Experiment [21] concerns the target Serine/threonine-protein kinase pim-1 (Homo sapiens) (UniProt P11309). Briefly: Inhibition of PIM1 assessed as remaining enzyme activity at 1 uM relative to DMSO. The gist of the method: as §2
The next experiment deals with Ephrin type-A receptor 4 (Homo sapiens, UniProt P54764). Briefly: Inhibition of EphA4 by [gamma33-P]ATP based assay. The gist of the method:
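Radiometric [γ-33P]ATP kinase assay against Eph kinases, following a protocol similar to the Mg-acetate/MgATP filter-binding method.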

The target in experiment [22] is MAP kinase-activated protein kinase 2 (Homo sapiens) (UniProt P49137). In words: Inhibition of MAPKAPK2 assessed as remaining enzyme activity at 1 uM relative to DMSO. The gist of the method: as §2
Experiment [23] deals with Myosin light chain kinase, smooth muscle (Homo sapiens) (UniProt Q15746). Briefly: Inhibition of SmMLCK assessed as remaining enzyme activity at 1 uM relative to DMSO.
Experiment [24] deals with Mitogen-activated protein kinase 11 (Homo sapiens) (UniProt Q15759). In words: Inhibition of p38beta assessed as remaining enzyme activity at 1 uM relative to DMSO.

Sequence of Serine/threonine-protein kinase pim-1 (Homo sapiens) (P11309 whole entry, looked up): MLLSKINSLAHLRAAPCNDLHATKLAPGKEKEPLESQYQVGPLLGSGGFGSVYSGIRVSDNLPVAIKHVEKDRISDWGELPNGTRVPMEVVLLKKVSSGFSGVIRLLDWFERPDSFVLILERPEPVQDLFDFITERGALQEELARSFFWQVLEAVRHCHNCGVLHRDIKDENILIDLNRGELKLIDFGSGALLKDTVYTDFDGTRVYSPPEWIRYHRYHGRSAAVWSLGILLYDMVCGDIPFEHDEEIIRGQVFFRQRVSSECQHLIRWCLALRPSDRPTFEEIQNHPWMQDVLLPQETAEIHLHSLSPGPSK
Sequence of Interleukin-1 receptor-associated kinase 4 (Homo sapiens) (Q9NWZ3 whole entry): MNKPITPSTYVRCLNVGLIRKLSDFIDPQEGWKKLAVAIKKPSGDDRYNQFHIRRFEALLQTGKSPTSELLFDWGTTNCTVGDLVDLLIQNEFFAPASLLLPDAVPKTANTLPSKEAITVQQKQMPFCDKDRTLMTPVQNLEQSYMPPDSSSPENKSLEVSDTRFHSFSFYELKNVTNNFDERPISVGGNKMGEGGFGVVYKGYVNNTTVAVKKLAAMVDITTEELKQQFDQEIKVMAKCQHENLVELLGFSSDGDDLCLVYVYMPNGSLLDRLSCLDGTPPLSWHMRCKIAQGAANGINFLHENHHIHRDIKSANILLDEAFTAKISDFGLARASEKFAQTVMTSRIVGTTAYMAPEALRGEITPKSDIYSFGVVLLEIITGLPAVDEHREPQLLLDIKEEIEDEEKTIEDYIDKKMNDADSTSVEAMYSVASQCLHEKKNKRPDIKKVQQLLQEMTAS
Sequence of Myosin light chain kinase, smooth muscle (Homo sapiens) (Q15746 whole entry): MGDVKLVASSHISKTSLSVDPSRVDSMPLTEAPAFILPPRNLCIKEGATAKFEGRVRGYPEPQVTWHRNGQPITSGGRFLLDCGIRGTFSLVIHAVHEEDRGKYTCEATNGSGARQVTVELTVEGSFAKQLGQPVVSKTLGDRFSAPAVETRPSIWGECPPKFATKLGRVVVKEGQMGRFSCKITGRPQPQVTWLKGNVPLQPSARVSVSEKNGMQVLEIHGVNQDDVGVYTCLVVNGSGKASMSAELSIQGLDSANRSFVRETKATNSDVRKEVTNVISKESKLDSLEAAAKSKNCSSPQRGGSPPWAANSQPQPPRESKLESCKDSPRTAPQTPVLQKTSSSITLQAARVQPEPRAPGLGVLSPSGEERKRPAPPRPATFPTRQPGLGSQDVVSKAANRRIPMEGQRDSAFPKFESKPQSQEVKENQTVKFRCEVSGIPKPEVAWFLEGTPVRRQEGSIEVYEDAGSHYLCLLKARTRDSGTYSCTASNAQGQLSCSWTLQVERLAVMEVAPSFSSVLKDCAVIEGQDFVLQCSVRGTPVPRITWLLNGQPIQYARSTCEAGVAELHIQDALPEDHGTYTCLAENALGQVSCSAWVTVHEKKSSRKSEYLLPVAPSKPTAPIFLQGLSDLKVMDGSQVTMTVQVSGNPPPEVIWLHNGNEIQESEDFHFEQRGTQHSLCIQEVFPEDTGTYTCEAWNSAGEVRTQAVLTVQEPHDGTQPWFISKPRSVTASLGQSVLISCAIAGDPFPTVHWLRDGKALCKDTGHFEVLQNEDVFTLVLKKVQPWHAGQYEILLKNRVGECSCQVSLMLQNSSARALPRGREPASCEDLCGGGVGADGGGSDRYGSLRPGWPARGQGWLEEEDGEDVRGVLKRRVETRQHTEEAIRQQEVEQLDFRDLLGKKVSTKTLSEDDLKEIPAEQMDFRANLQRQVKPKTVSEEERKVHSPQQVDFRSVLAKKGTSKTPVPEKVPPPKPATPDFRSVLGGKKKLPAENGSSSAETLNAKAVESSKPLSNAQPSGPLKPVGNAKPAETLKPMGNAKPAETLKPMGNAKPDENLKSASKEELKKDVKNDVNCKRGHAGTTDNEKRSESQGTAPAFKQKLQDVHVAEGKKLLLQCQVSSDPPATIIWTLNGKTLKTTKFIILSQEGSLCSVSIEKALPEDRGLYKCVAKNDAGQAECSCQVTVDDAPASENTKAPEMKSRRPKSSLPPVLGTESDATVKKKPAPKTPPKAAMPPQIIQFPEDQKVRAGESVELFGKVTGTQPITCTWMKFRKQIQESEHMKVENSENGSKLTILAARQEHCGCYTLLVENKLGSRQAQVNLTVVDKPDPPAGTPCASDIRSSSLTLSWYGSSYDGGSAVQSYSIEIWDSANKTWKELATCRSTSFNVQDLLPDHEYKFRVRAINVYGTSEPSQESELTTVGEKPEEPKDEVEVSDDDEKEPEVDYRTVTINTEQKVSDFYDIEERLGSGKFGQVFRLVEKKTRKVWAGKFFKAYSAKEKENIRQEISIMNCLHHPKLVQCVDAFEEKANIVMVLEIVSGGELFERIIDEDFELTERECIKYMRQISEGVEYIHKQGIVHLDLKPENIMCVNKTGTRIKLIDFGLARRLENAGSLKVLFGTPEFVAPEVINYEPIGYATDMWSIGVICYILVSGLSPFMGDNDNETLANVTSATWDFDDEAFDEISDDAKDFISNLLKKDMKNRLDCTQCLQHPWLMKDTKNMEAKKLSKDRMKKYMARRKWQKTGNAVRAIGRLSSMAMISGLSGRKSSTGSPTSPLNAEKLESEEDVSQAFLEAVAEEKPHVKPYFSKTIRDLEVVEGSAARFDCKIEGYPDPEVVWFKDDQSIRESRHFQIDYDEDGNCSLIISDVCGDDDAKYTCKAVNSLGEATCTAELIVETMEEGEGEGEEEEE
Sequence of Glycogen synthase kinase-3 beta (Homo sapiens) (P49841 whole entry, looked up): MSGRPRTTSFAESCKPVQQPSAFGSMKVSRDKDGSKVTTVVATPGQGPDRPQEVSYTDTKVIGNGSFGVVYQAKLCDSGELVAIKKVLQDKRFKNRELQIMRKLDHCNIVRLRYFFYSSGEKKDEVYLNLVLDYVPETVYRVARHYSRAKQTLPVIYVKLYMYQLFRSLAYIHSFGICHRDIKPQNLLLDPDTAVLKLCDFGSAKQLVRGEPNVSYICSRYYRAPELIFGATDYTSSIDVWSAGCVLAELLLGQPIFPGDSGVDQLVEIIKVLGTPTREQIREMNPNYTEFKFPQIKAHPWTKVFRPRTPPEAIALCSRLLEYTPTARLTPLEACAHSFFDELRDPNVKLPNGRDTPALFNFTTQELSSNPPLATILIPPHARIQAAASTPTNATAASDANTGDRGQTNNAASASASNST
Sequence of Mitogen-activated protein kinase 9 (Homo sapiens) (P45984 whole entry, looked up): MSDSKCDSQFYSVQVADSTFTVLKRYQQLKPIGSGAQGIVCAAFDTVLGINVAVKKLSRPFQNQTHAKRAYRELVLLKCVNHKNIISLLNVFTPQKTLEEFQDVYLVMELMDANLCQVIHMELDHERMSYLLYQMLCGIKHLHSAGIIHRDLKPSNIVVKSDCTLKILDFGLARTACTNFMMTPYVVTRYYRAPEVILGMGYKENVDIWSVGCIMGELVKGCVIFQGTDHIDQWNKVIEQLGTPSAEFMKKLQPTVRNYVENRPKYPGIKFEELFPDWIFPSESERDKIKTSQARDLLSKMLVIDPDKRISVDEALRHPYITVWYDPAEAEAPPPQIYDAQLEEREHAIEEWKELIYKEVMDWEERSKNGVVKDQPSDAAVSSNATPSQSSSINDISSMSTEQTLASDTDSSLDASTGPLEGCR
Sequence of Ephrin type-A receptor 6 (Homo sapiens) (Q9UF33 whole entry): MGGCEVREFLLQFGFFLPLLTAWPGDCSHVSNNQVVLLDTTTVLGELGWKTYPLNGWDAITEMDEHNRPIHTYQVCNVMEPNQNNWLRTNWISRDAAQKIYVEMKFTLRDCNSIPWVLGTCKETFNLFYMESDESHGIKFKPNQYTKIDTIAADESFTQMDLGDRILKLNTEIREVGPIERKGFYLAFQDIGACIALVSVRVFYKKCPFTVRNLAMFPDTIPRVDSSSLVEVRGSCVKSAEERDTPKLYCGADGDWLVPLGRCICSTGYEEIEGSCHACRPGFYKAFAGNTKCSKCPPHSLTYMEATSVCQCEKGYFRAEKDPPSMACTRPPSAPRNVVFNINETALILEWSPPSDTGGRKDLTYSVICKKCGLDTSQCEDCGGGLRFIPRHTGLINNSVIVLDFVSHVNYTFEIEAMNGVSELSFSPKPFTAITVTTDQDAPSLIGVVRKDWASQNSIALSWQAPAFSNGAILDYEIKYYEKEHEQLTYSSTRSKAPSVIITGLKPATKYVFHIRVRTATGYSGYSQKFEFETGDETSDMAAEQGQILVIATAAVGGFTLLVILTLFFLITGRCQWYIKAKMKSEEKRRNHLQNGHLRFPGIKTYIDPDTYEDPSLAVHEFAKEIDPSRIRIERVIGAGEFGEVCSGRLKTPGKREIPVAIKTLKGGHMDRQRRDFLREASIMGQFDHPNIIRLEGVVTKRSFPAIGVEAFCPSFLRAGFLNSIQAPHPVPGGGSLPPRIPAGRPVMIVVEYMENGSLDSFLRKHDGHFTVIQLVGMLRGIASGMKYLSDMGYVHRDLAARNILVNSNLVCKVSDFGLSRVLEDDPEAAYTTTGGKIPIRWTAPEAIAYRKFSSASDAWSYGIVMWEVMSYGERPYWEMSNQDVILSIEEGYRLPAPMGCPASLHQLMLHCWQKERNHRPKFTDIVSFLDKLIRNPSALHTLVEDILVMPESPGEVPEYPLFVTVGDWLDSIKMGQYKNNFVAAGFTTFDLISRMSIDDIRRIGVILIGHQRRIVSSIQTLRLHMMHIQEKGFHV
Sequence of Mitogen-activated protein kinase 12 (Homo sapiens) (P53778 whole entry): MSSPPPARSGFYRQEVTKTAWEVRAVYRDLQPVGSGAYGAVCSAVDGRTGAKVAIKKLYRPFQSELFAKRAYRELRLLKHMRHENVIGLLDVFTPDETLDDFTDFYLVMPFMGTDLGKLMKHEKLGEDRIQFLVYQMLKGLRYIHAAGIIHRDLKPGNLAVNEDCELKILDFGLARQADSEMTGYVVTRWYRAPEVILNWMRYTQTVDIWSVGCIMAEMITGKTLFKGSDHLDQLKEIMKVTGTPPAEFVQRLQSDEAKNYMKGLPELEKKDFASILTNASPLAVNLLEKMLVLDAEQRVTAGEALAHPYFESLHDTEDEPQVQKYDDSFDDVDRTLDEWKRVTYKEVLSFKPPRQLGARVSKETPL

On to `COc1ccccc1-n1c(-c2ccccc2C)cn2c3c(=O)[nH]c(=O)n(C)c3nc12`, for which the Activity was 99% in [1]; 109% in [2]; 85% in experiment [3]; 96% in [4]; 102% in [5].

A word on the pIC50: it is the negative decadic logarithm of the IC50, by convention in mol/L. A high value points to a small IC50. As to `COc1ccccc1-n1c(-c2cc(O)ccc2C)cn2c3c(=O)[nH]c(=O)n(C)c3nc12`, the Activity stood at 82% in experiment [6]; 83% in experiment [7]; 104% in experiment [8]; 86% in [9]; 89% in [10]; 0.3% in experiment [11]. Moreover, the Activity amounted to 89% in experiment [12]; 100% in experiment [13]; 94% in experiment [14]; 133% in experiment [15]; 93% in experiment [16]; 80% in experiment [17]. In addition, the Activity in experiment [18] is 84%; in [19], 40%; in experiment [20] it was 82%; in experiment [21], 88%; in experiment [22], 90%; in experiment [23], 87%. The Activity in experiment [24] was 83%. In addition, the pIC50 against Ephrin type-A receptor 8 was 8.35; at Ephrin type-A receptor 4, 8.48.
